The test system of test [1] is Bel-7402. The test can be described thus: Upregulation of Bax level in human Bel7402 cells after 72 hrs by Western blot analysis. It is filed as functional, cell-based. The method, boiled down:
(§1)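 Bel-7402 cells were treated for 72 h at the indicated concentrations (0.125–0.5 µM) and lysed. Lysates were cleared at 14,000 g for 10 min at 4 °C, and 25 µg protein per lane was run on 10% SDS-PAGE and transferred to nitrocellulose. Membranes were blocked in 5% milk, probed overnight at 4 °C with monoclonal antibodies, and detected by ECL. Densitometry was normalized to GAPDH.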
For orientation: Immunoblotting shows a protein as a band on a membrane.

Test [2] relates to Bel-7402. The test can be described thus: Induction of apoptosis in human Bel7402 cells assessed as viable cells at 0.25 uM after 72 hrs by Annexin V-FITC/propidium iodide staining based flow cytometry (reference value: 82.48%). Format: functional. The settings on record: Bel-7402, 72 h, read-out: Activity. (In general: Flow cytometry measures light scatter and fluorescence of single cells or particles in a stream.)

Test [3] deals with Bel-7402. The test can be described thus: Upregulation of caspase-3 level in human Bel7402 cells at 0.125 to 0.5 uM after 72 hrs by Western blot analysis. It is filed as functional, cell-based. Summed up: as §1
In test [4] the test system is Bel-7402. The test can be described thus: Induction of apoptosis in human Bel7402 cells assessed as viable cells at 0.5 uM after 72 hrs by Annexin V-FITC/propidium iodide staining based flow cytometry (reference value: 82.48%). It is filed as functional. The note with it: Bel-7402, 72 h, read-out: Activity.
The test system of test [5] is Bel-7402. The test can be described thus: Induction of apoptosis in human Bel7402 cells assessed as early apoptotic cells at 0.125 uM after 72 hrs by Annexin V-FITC/propidium iodide staining based flow cytometry (reference value: 1.65%). It is filed as functional.
The test system of test [6] is Bel-7402. The test can be described thus: Induction of apoptosis in human Bel7402 cells assessed as late apoptotic cells at 0.25 uM after 72 hrs by Annexin V-FITC/propidium iodide staining based flow cytometry (reference value: 2.82%). Format: functional.
Test [7] relates to Bel-7402. The test can be described thus: Downregulation of Bcl-2 level in human Bel7402 cells after 72 hrs by Western blot analysis. Format: functional, cell-based. The method, boiled down: as §1
The subject of test [8] is Bel-7402. The test can be described thus: Induction of apoptosis in human Bel7402 cells assessed as rupture of cell membrane at 0.5 uM after 48 hrs by Hoechst 33258 staining based fluorescent microscopic method. Format: functional. Summed up:
(§2)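 Bel-7402 cells were seeded and grown 24 h, treated at 0.125, 0.25 and 0.5 µM for 48 h, then harvested by mild trypsinization and washed in PBS. They were stained with Hoechst 33258 for 15 min at room temperature in the dark and examined by fluorescence microscopy with a DAPI filter. Untreated cells served as control.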

The test system of test [9] is Bel-7402. The test can be described thus: Cell cycle arrest in human Bel7402 cells assessed as accumulation at S phase at 0.5 uM after 72 hrs by propidium iodide staining-based flow cytometric method (reference value: 37.02%). Format: functional.
The subject of test [10] is Bel-7402. The test can be described thus: Cell cycle arrest in human Bel7402 cells assessed as accumulation at G1 phase at 0.25 uM after 72 hrs by propidium iodide staining-based flow cytometric method (reference value: 39.28%). It is filed as functional.
Test [11] has as its system Bel-7402. The test can be described thus: Induction of apoptosis in human Bel7402 cells after 72 hrs by Annexin V-FITC/propidium iodide staining based flow cytometry. It is filed as functional, cell-based.
Test [12] deals with Bel-7402. The test can be described thus: Induction of apoptosis in human Bel7402 cells assessed as reduction in number of adherent cells at 0.125 to 0.25 uM after 48 hrs by Hoechst 33258 staining based fluorescent microscopic method. It is filed as functional, cell-based. The method, boiled down:
as §2

Test [13] relates to Bel-7402. The test can be described thus: Induction of apoptosis in human Bel7402 cells assessed as necrotic cells at 0.125 uM after 72 hrs by Annexin V-FITC/propidium iodide staining based flow cytometry (reference value: 13.05%). Format: functional.
The subject of test [14] is Bel-7402. The test can be described thus: Induction of apoptosis in human Bel7402 cells assessed as cell shrinkage at 0.125 to 0.25 uM after 48 hrs by Hoechst 33258 staining based fluorescent microscopic method. It is filed as functional. Summed up: as §2
The subject of test [15] is Bel-7402. The test can be described thus: Induction of apoptosis in human Bel7402 cells assessed as nuclear fragmentation at 0.5 uM after 48 hrs by Hoechst 33258 staining based fluorescent microscopic method. Format: functional, cell-based. Summed up:
as §2

Test [16] deals with Bel-7402. The test can be described thus: Cell cycle arrest in human Bel7402 cells assessed as accumulation at G1 phase after 72 hrs by propidium iodide staining-based flow cytometric method. Format: functional.
The test system of test [17] is Bel-7402. The test can be described thus: Induction of mitochondrial membrane depolarization in human Bel7402 cells assessed as cells with mitochondrial membrane potential loss at 0.125 uM after 24 to 48 hrs by JC-1 staining based flow cytometric analysis (reference value: 6.17%). It is filed as functional.
The subject of test [18] is Bel-7402. The test can be described thus: Induction of cyto-c accumulation in human Bel7402 cells cytosol at 0.125 to 0.5 uM after 72 hrs by Western blot analysis. Format: functional, cell-based. The method, boiled down: as §1

Active and inactive are the calls of the source. No cut-off for these calls is given here.

For the molecule `C[C@H]1CCC/C=C/[C@@H]2C[C@H](O)C[C@H]2[C@H](OC(=O)c2ccc(N(CCCl)CCCl)cc2)/C=C/C(=O)O1`, the Activity entry in [1] is “Dose-dependent effect”; in test [5] it was 10.49%; in test [6], 11.26%; in [7], “Dose-dependent effect”; in [9], 30.14%; in test [10] it was 54.26%. For the same molecule, the Activity entry in [11] was “Dose-dependent effect”; in test [13], 3.45%; in test [16] it was “Dose-dependent effect”; in test [17], 16.06%. For the same molecule, the viability at 0.25 µM in [2] stood at 62.9%. The outcome in [3], in [8], in [12], in [14], in [15] and in test [18] was Active. In addition, in test [4], the viability at 0.5 µM turned out to be 38.5%.

The values above are taken from ChEMBL document CHEMBL4196069 (Eur J Med Chem, 2018).
